From ChEMBL document CHEMBL1121634, “Heat-induced formation of alpha,beta-unsaturated nucleoside dialdehydes and their activity with adenosine deaminase” (J Med Chem, 1980)

Tests used:
[1] = molecular target: T1, Adenosine deaminase (Bos taurus, UniProt P56658); assay: Inhibitor constant against adenosine deaminase in 0.05 M sodium phosphate buffer at pH 7.0 was determined after heating to 100 degrees celsius
T1 sequence (P56658 whole entry): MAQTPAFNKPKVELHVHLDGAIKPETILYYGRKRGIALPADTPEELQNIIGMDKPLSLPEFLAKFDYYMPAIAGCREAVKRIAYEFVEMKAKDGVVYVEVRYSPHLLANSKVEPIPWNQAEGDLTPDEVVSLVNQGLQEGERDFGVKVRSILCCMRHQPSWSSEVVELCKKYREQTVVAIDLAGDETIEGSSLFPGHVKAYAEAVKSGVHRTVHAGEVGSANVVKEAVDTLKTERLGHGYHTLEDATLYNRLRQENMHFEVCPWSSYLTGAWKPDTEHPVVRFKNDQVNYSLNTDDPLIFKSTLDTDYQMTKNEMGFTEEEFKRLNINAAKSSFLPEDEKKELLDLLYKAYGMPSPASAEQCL
In short: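 Dialdehyde heated at 100 °C in aqueous phosphate buffer before testing. Adenosine deaminase (0.25 unit) added to buffered adenosine (30–70 μM, at least five levels) with dialdehyde (3–190 μM, two levels). Rate of absorbance change at 265 nm followed at 25 °C, 0.05 M sodium phosphate, pH 7.0. Ki from Lineweaver–Burk plots fitted by Wilkinson least squares.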

[2] = molecular target: T1, Adenosine deaminase; assay: Inhibitory constant against adenosine deaminase in 0.05 M sodium phosphate buffer at pH 7.0 was determined before heating
[3] = molecular target: T1, Adenosine deaminase; assay: Inhibitor constant against adenosine deaminase in 0.05 M sodium phosphate buffer at pH 7.0, was determined after heating to 100 degrees celsius
In short: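 Dialdehyde pre-heated as an aqueous phosphate-buffer solution at 100 °C (about 1 h). Adenosine deaminase (0.25 unit) added to buffered adenosine (30–70 μM) plus dialdehyde (3-190 μM) in 0.05 M sodium phosphate, pH 7.0, 25 °C. Absorbance change at 265 nm followed. At least five substrate and two inhibitor levels used. Ki from Lineweaver–Burk plots, least-squares lines.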

[4] = molecular target: T1, Adenosine deaminase; assay: Inhibitory constant against adenosine deaminase in 0.05 M sodium phosphate buffer at pH 7.0, was determined before heating

CC(O)[C@H](C=O)O[C@@H](C=O)n1cnc2c(N)ncnc21 (stereo in doubt; 9)
Ki [1]: 38 µM

Nc1ncnc2c1ncn2[C@H](C=O)OCC=O
Ki [1]: 800 µM
Ki [2]: 780 µM

C=C(C=O)OC(C=O)n1cnc2c(N)ncnc21 (centres undefined)
Ki [2]: 4 µM

CC(O)[C@@H](C=O)OC(C=O)n1cnc2c(N)ncnc21 (single isomer, unassigned; 7)
Ki [1]: 24 µM

C[C@@H](C=O)O[C@@H](C=O)n1cnc2c(N)ncnc21 (stereo in doubt; 4)
Ki [1]: 30 µM
Ki [2]: 28 µM

Nc1ncnc2c1ncn2[C@@H](C=O)OCC=O
Ki [1]: 30 µM
Ki [2]: 46 µM

Nc1ncnc2c1ncn2[C@@H](C=O)O[C@@H](C=O)CO
Ki [3]: 5 µM
Ki [4]: 520 µM

CC(O)[C@@H](C=O)OC(C=O)n1cnc2c(N)ncnc21 (single isomer, unassigned; 10)
Ki [1]: 20 µM
Ki [2]: 150 µM

CC(O)[C@H](C=O)O[C@@H](C=O)n1cnc2c(N)ncnc21 (stereo in doubt; 8)
Ki [1]: 69 µM

CC(O)[C@H](C=O)OC(C=O)n1cnc2c(N)ncnc21 (single isomer, unassigned)
Ki [1]: 21 µM

C[C@@H](C=O)O[C@@H](C=O)n1cnc2c(N)ncnc21 (stereo in doubt; 13)
Ki [1]: 100 µM
Ki [2]: 160 µM

Nc1ncnc2c1ncn2[C@H](C=O)O[C@@H](C=O)CO
Ki [1]: 8 µM
Ki [4]: 310 µM
